These results are taken from ChEMBL document CHEMBL4616713, “Discovery of Novel Nonpeptidic PAR2 Ligands” (ACS Med Chem Lett, 2020).

Series [1] deals with T1, Proteinase-activated receptor 2 (Homo sapiens, UniProt P55085).
T1 sequence (P55085 whole entry): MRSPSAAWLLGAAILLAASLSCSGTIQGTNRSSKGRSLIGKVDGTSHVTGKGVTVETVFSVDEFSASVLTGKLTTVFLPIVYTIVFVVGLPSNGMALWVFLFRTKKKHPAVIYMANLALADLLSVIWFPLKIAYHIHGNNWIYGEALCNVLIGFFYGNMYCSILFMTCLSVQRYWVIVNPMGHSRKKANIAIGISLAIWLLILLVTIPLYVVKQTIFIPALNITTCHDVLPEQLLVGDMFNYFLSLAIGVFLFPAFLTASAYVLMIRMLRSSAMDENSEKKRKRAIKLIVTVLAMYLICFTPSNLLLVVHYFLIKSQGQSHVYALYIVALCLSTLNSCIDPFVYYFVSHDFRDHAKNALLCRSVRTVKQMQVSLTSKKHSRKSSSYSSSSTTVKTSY
In words: Agonist activity at human PAR2 expressed in HEK293T cells assessed as induction of Galphaq-stimulated IP1 formation incubated for 2 hrs by FRET assay. Format: functional, cell-based, HEK-293T. The method, boiled down: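 Gq activation via PAR2 in HEK293 cells, read as IP1 accumulation by FRET (IP-One). For curves without a plateau, the value given is efficacy at 30 μM. Data are mean ± SEM of at least three independent experiments, each performed in duplicate.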

The target of series [2] is T1, Proteinase-activated receptor 2. As to the kind of experiment: Agonist activity at PK1-tagged PAR2 (unknown origin) expressed in HEK293 cells assessed as induction of beta-arrestin recruitment incubated for 90 mins by Pathhunter chemiluminescent assay. The class given is cell-based. Put shortly: (§1)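 PathHunter enzyme-complementation read-out of β-arrestin-2 recruitment to PAR2 in HEK293 cells. Efficacy is expressed relative to reference 2f-LIGRLO-NH2. Data are mean ± SEM of at least three independent experiments run in duplicate.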
(Arrestin recruitment assays detect the binding of arrestin to an activated receptor.)

For series [3] the target is unchanged. In words: Agonist activity at PK1-tagged PAR2 (unknown origin) expressed in HEK293 cells assessed as induction of beta-arrestin recruitment at 30 uM incubated for 90 mins by Pathhunter chemiluminescent assay relative to 2f-LIGRLO-NH2. The note with it: 1.5 h. Format: cell-based. Put shortly: as §1
The target is the same in series [4]. As to the kind of experiment: Agonist activity at PK1-tagged PAR2 (unknown origin) expressed in HEK293 cells assessed as induction of beta-arrestin recruitment incubated for 90 mins by Pathhunter chemiluminescent assay relative to 2f-LIGRLO-NH2. The class given is cell-based. The note with it: 1.5 h. The method, boiled down: as §1
The nature of series [5]: Metabolic stability in Sprague-Dawley rat liver microsomes assessed as CYP450-mediated drug degradation at 20 uM measured up to 60 mins in presence of NADPH by LC-MS analysis. The note with it: 1 h.
Series [6] in a line: Stability in rat plasma measured up to 4 hrs by LC-MS analysis. The class given is ADME, cell-free. Put shortly:
(§2)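 Ligand was incubated in rat plasma and sampled at set time points up to 4 h. Samples were analysed by LC–MS. Standard-corrected peak areas are expressed as % of t = 0 min, mean ± SEM (n ≥ 3).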

Series [7] can be described thus: Stability in rat plasma assessed as drug degradation after 1 hr by LC-MS analysis. Format: ADME, cell-free. Put shortly:
as §2

As usually defined, the EC50 is the concentration needed to bring the measured effect to its halfway point. As a reminder, the Emax is the greatest response seen or fitted, relative to the assay's reference.

Non-standard residues stand in square brackets, D forms with d. Residues, ends and D or L forms follow the SMILES beside them. *: point of attachment. Orn = NCCC[C@H](N)C(=O)O; 2Furoyl = O=C(c1ccco1)*

Turning to `NC(=O)Cc1ccccc1CNC(=O)Cc1ccccc1CNC(=O)c1ccno1`, the EC50 entry in series [1] (hek-293t) and in series [2] (hek293) was “Not Active” in each case.

Turning to `NC(=O)Cc1ccccc1CNC(=O)[C@H](Cc1ccccc1)NC(=O)c1ccno1`, the EC50 in series [1] (read-out: EC50) worked out at 1.9 µM. The Emax at 30 µM in series [3] turned out to be 32%.

As to `NC(=O)Cc1ccccc1CNC(=O)[C@H](CC1CCCCC1)NC(=O)c1ccno1`, the EC50 in series [1] (read-out: EC50) was found to be 0.59 µM; in series [2] (read-out: EC50) it was 6 µM. Also, the Emax in series [4] amounted to 65%. For the same compound, the Stability entry in series [5] and in series [6] was “Stable” each time.

In the case of `Cc1cc(C(=O)N[C@@H](CC2CCCCC2)C(=O)NCc2ccccc2CC(N)=O)on1`, the results for the EC50 in series [1] (read-out: EC50) and in series [2] (read-out: EC50) were 0.64 µM and 8.9 µM, respectively. Moreover, the Emax in series [4] is 95%. For the same compound, the Stability result in series [5] and in series [6] was “Stable” throughout.

In the case of `CC[C@H](C)[C@H](NC(=O)[C@H](CC(C)C)NC(=O)c1ccco1)C(=O)NCC(=O)N[C@@H](CCCN=C(N)N)C(=O)N[C@@H](CC(C)C)C(=O)N[C@@H](CCCN)C(N)=O` (2Furoyl-LIGRL[Orn]-NH2), the EC50 is 0.15 µM in series [1] (read-out: EC50) and 0.43 µM in series [2] (read-out: EC50). Besides, the Stability result in series [5] is given as “Stable”; in series [7], “Unstable”.

Take `CC[C@H](C)[C@H](NC(=O)[C@H](CC(C)C)NC(=O)c1ccco1)C(=O)NCC(=O)N[C@@H](CCCNC(=N)N)C(=O)N[C@@H](CC(C)C)C(=O)N[C@@H](CCCN)C(N)=O` (2Furoyl-LIGRL[Orn]-NH2): the Emax in series [4] was 100%.
